# From PubChem
# T cruzi growth-1: inhibitors of T. cruzi proliferation. T. cruzi beta-gal in NIH3T3, GalScreen luminescence, 90 h. inhibition, % at 8.34 µM. actives 5.9% (n = 77,000). AID 624255;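 active means mean inhibition above about 93%, with at least 55% of replicates each passing it, limit read from the data, passing the limit was not always enough; inconclusive means only one of those two conditions holds; inactive means neither condition holds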
# KDM4C inh: inhibitors of human demethylase GASC-1 KDM4C; actives 0.15% (n = 96,000); GST-KDM4C 2-372, H3K9me3 peptide, LANCE TR-FRET; AID 720574; Q9H3R0; inhibition, % at 12.5 µM;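 active means mean replicate inhibition above about 25%, with at least 55% of replicates also reaching it, limit read from the data, passing the limit was not always enough; inconclusive means only one of those two conditions met; inactive means neither condition met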
# Target sequence (Q9H3R0 2-372 limits assumed): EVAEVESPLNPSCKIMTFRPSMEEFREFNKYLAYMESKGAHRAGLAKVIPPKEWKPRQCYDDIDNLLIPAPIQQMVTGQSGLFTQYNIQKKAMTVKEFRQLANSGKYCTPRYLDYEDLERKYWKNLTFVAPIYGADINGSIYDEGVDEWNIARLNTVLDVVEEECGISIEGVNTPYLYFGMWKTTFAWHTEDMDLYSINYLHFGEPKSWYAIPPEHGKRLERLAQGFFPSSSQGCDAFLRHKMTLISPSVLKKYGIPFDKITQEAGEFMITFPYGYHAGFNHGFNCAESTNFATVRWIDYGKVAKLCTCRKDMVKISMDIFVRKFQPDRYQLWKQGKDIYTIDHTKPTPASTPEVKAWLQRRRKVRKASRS
#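 Material: GST-tagged GASC-1 (JMJD2C) catalytic fragment, aa 2-372. Input: enzyme final amount 10 nM. Medium: HEPES buffer, pH 7.5, plus ascorbate. Reagent: H3K9me3 peptide substrate, Fe(II), 2-oxoglutarate. Doses: single dose. Times: reaction 30 min RT, detection step 1 h RT. Measured by: LANCE TR-FRET. Evaluation: Fall in 671/618 emission ratio as inhibition.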
# Pf Dd2 growth: blocks growth of Plasmodium falciparum Dd2 parasites. AID 1159554. activity change, % at 10 µM. actives 2.3% (n = 94,000). P. falciparum Dd2 growth, SYBR Green, 72 h; hits give low values; in the data active means activity change below about -80%; inconclusive means no clear call, values can overlap the other calls
# IDH1 R132H inh: IDH1 R132H (human) inhibition; O75874; IDH1 R132H reductase, diaphorase/resazurin fluorescence, 60 min; inhibition, % at 10 µM; actives 0.18% (n = 70,000); AID 624101; in the data active means inhibition above about 34%; inconclusive means no clear call, values can overlap the other calls; inactive means below about 11%;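 further: 0% = DMSO and 100% = no enzyme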
# T cruzi growth-2: blocks T. cruzi growth in NIH3T3 host cells. shares compounds with T cruzi growth-1. AID 651739. actives 72% (n = 5,600). T. cruzi beta-gal in NIH3T3, GalScreen luminescence, 90 h. inhibition, % at 8.35 µM;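 active means mean replicate inhibition above about 95% and at least 55% of replicates individually reaching it, limit read from the data; inconclusive means only one of the two criteria is met; inactive means neither criterion is met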
# T cruzi growth-3: inhibitors of T. cruzi proliferation. shares compounds with T cruzi growth-1. T. cruzi beta-gal in NIH3T3, GalScreen luminescence, 90 h. inhibition, % at 2.09 µM. actives 21% (n = 5,600);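 active means mean inhibition above about 95%, with at least 55% of replicates also reaching it, limit read from the data; inconclusive means meets just one of the two conditions; inactive means meets neither condition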;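 further: plate controls were neutral control median for no effect and positive control median for full effect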
# 3T3 cytotox: kills mouse NIH/3T3 fibroblasts; actives 14% (n = 5,600); cytotoxicity (signal decrease), % at 8.35 µM; NIH/3T3 viability, CellTiter-Glo ATP luminescence, 90 h; shares compounds with T cruzi growth-1;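 active means mean signal decrease across replicates above about 35% based on untreated-well scatter, with enough replicates individually passing, limit read from the data; inconclusive means no rule stated though some were filed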;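 further: 0% = median of neutral control wells and 100% = median of positive control wells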
# 3T3 cytotox 2: NIH/3T3 (mouse) viability loss; shares compounds with T cruzi growth-1; NIH/3T3 viability, CellTiter-Glo ATP luminescence, 90 h; inhibition, % at 24.9 µM; actives 56% (n = 5,600);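 active means mean loss of cell viability signal at or above a set limit, and enough replicates individually reaching it; inconclusive means meets only the mean limit or only the replicate share; inactive means meets neither condition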;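 further: 0% = median of neutral control wells and 100% = median of positive control wells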
# An asterisk follows results filed as active; ? = inconclusive; / = no result given. A selection: hits, their analogues and other compounds. The true share with any hit is near 5.8%.
SMILES,T cruzi growth-1,KDM4C inh,Pf Dd2 growth,IDH1 R132H inh,T cruzi growth-2,T cruzi growth-3,3T3 cytotox,3T3 cytotox 2
O=C(c1ccncc1)N1CCCCN2[C@H](C1)[C@@H](c1ccc(-c3ccccc3)cc1)[C@@H]2CO,9,-1,36,/,/,/,/,/
Cc1ccc(S(=O)(=O)N(C)C[C@@H]2OCCCC[C@H](C)Oc3ccc(NS(=O)(=O)c4ccccc4)cc3C(=O)N([C@H](C)CO)C[C@@H]2C)cc1,?,0,-59,/,/,/,/,/
O=C(CN1CCOCC1)N1CCCCN2[C@H](CO)[C@H](c3ccc(C#Cc4ccccc4F)cc3)[C@H]2C1,118*,1,-20,/,87,20,19,95*
CN(C)Cc1cn(CC[C@@H]2CC[C@H](N)[C@@H](CO)O2)nn1,-27,6,33,0,/,/,/,/
C[C@@H]1CN([C@@H](C)CO)C(=O)c2cc(NC(=O)Cc3ccccc3)ccc2O[C@@H](C)CCCCO[C@H]1CN(C)C(=O)Nc1ccccc1,/,-1,-18,-1,/,/,/,/
C[C@@H]1CN([C@@H](C)CO)C(=O)c2cccc(NC(=O)C3CC3)c2O[C@@H]1CN(C)Cc1ccc(C(=O)Nc2ccccc2N)cc1,76,3,-14,/,/,/,/,/
O=C(C[C@@H]1CC[C@@H]2[C@H](COC[C@H](O)CN2S(=O)(=O)c2cccc(Cl)c2)O1)Nc1ccc(-c2ccccc2)cc1,110*,0,-35,/,93,111*,36*,75*
N#C[C@H]1[C@@H](c2ccc(-c3ccccc3F)cc2)[C@@H](CO)N1C(=O)C1CC1,104*,-3,27,0,107*,62,27,?
CNC[C@@H]1OCCCC[C@H](C)Oc2ccc(NC(=O)NC3CCCCC3)cc2C(=O)N([C@H](C)CO)C[C@@H]1C,6,1,10,/,/,/,/,/
Cc1ccc(NC(=O)Nc2ccc3c(c2)C(=O)N(C)[C@H]2CC[C@H](CC(=O)O)O[C@@H]2CO3)cc1,11,-2,8,/,/,/,/,/
COc1ccccc1-c1ccc2c(c1)O[C@@H](CN(C)S(=O)(=O)c1ccc(F)cc1)[C@H](C)CN([C@H](C)CO)S2(=O)=O,18,-1,36,-1,/,/,/,/
COc1ccc(Cl)cc1N(CC(=O)Nc1ccc(C(F)(F)F)cc1)S(C)(=O)=O,/,/,/,0,/,/,/,/
C[C@@H]1CCCCO[C@@H](CN(C)C(=O)Nc2cccc3ccccc23)[C@@H](C)CN([C@@H](C)CO)C(=O)c2cc(N(C)C)ccc2O1,57,-2,-76,0,/,/,/,/
COc1ccccc1S(=O)(=O)N1CC[C@@H]2[C@H]1c1cc(-c3cccc(C#N)c3)ccc1N(C)[C@H]2CO,106*,-1,22,/,105*,63,?,33*
C[C@H]1CN([C@@H](C)CO)C(=O)Cc2cc(NC(=O)Cc3ccccc3)ccc2O[C@@H]1CN(C)Cc1ccc2c(c1)OCO2,102*,2,-44,0,108*,21,11,3
COc1ccc(-c2nnc(SCC(=O)Nc3cccc(SC)c3)o2)cc1,/,/,/,0,/,/,/,/
CCCC#Cc1ccc([C@H]2[C@@H](CO)N3C(=O)CN(C(=O)Nc4ccc(F)cc4)C[C@H]23)cc1,/,-1,-20,/,/,/,/,/
COc1ccccc1CC(=O)Nc1ccccc1C(=O)NC(C)(C)C,/,/,/,0,/,/,/,/
C[C@@H]1CCCCO[C@H](CN(C)Cc2ccncc2)[C@@H](C)CN([C@@H](C)CO)C(=O)c2cc(NC(=O)CCCN(C)C)ccc2O1,43,7,28,5,/,/,/,/
Cc1noc(C)c1S(=O)(=O)N(C)C[C@H]1Oc2ccc(NC(=O)CCCCCC(=O)Nc3ccccc3N)cc2CC(=O)N([C@@H](C)CO)C[C@@H]1C,/,2,-35,0,/,/,/,/
O=C(C[C@@H]1C[C@H]2c3cc(NC(=O)C4CCC4)ccc3O[C@H]2[C@H](CO)O1)NCc1ccccn1,-4,0,21,2,/,/,/,/
C[C@H](CO)N1C[C@H](C)[C@@H](CN(C)C(=O)Nc2cc(F)ccc2F)Oc2cc(C#CC3CCCC3)ccc2S1(=O)=O,/,/,-2,2,/,/,/,/
Cc1ccc(S(=O)(=O)N(C)C[C@@H]2OCCCC[C@@H](C)Oc3ccc(NS(=O)(=O)c4ccc(Cl)cc4)cc3C(=O)N([C@@H](C)CO)C[C@@H]2C)cc1,110*,0,-57,/,100*,113*,10,46*
O=C(c1ccncc1)N1CC[C@@H]2[C@H](CO)Nc3ccc(Br)cc3[C@@H]21,-13,1,26,/,/,/,/,/
C[C@@H]1CCCCO[C@@H](CN(C)Cc2ccccc2)[C@H](C)CN([C@@H](C)CO)C(=O)c2cc(NS(=O)(=O)c3ccc(Cl)cc3)ccc2O1,110*,0,-19,/,102*,57,17,100*
SMILES,T cruzi growth-1,KDM4C inh,Pf Dd2 growth,IDH1 R132H inh,T cruzi growth-2,T cruzi growth-3,3T3 cytotox,3T3 cytotox 2
COc1ccccc1-c1ccc2c(c1)O[C@H](CN(C)S(=O)(=O)c1ccc(C)cc1)[C@@H](C)CN([C@@H](C)CO)S2(=O)=O,126*,-2,-74,4,104*,66,39*,36*
CCCC#Cc1ccc2c(c1)O[C@@H](CN(C)C(=O)c1ccncc1)[C@@H](C)CN([C@H](C)CO)S2(=O)=O,110*,-3,-42,-5,97*,71,8,37*
C[C@H](CO)N1C[C@H](C)[C@@H](CN(C)C(=O)Nc2cccc(F)c2)OCc2cn(nn2)CCCC1=O,?,0,5,/,109*,17,31,15
C[C@H](CO)N1C[C@H](C)[C@@H](CN(C)C(=O)CN(C)C)Oc2cc(C#CCN(C)C)ccc2S1(=O)=O,-2,5,8,-3,/,/,/,/
O=S(=O)(N[C@H]1CC[C@@H](CCn2cc(-c3cccc(F)c3)nn2)O[C@@H]1CO)c1ccc(F)cc1,/,0,/,0,/,/,/,/
CCNC(=O)C[C@H]1CC[C@@H]2[C@H](COC[C@@H](O)CN2C(=O)CC)O1,33,0,13,/,/,/,/,/
Cc1ccccc1-c1nc(C#N)c(NCCN2CCOCC2)o1,/,/,/,0,/,/,/,/
C[C@@H]1CCCCO[C@H](CN(C)C(=O)c2ccncc2)[C@@H](C)CN([C@H](C)CO)C(=O)c2cc(NC(=O)C3CCCCC3)ccc2O1,1,0,-9,/,/,/,/,/
C/C=C/c1ccc([C@H]2[C@@H](CO)N3CCCCN(C(=O)Nc4cc(F)ccc4F)C[C@H]23)cc1,102*,3,-62,/,111*,62,10,104*
OC[C@@H]1[C@H](c2ccc(C#CC3CCCC3)cc2)[C@H]2CN(CCC(F)(F)F)CCCCN12,101*,0,?,/,89,109*,58*,105*
C[C@H]1CCCCO[C@@H](CN(C)Cc2ccncc2)[C@@H](C)CN([C@@H](C)CO)C(=O)c2cc(NC(=O)Cc3ccccc3)ccc2O1,99*,4,-55,4,104*,86,-27,-16
C[C@H](CO)N1C[C@H](C)[C@H](CN(C)Cc2ccccc2)OCCCC[C@H](C)Oc2ccc(NC(=O)Nc3ccc(F)cc3)cc2C1=O,?,-2,4,/,97*,114*,23,104*
C[C@H](CO)N1C[C@H](C)[C@@H](CN(C)Cc2ccncc2)Oc2ccc(NC(=O)c3ccncc3)cc2CC1=O,10,-1,17,1,/,/,/,/
